Activity calls are given as the source filed them. The calls are words filed in the database; no cut-off is given here.
Columns and labels:
[1] = test system: MDA-MB-231; test: Antimetastatic activity against human MDA-MB-231 cells xenografted in mouse assessed as reduction in lymph node metastasis at 30 mg/kg, ip bid measured 3 times per week starting at day 12 by hematoxylin and eosin staining based assay relative to control; format: functional; set-up: scale not given: the % may be the effect or the level left
Procedure, shortened: (§1)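 Female SCID/Beige mice inoculated with 2 x 10^6 MDA-MB-231 cells in HBSS:Matrigel (1:1) into third mammary fat pad under ketamine/xylazine. Test agent 30 mg/kg ip twice daily (12 h apart) in PEG400/H2O 70:30, or paclitaxel 10 mg/kg iv three times weekly; 10 mice/group. Tumors measured three times weekly from day 12; lungs and lymph nodes excised, formalin-fixed, nodes H&E-scored (mean ± SEM).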

[2] = Toxicity in SCID/beige mouse xenografted with human MDA-MB-231 cells assessed as body weight gain at 30 mg/kg, ip bid measured 3 times per week starting at day 12; format: organism-based; settings: in vivo
[3] = molecular target: Delta(3,5)-Delta(2,4)-dienoyl-CoA isomerase, mitochondrial (Homo sapiens, UniProt Q13011); test: Binding affinity to ECH1 in SILAC-labeled human MDA-MB-231 cells lysate by mass spectrometry based kinAffinity assay; format: subcellular
Chain of Delta(3,5)-Delta(2,4)-dienoyl-CoA isomerase, mitochondrial (Q13011 whole entry): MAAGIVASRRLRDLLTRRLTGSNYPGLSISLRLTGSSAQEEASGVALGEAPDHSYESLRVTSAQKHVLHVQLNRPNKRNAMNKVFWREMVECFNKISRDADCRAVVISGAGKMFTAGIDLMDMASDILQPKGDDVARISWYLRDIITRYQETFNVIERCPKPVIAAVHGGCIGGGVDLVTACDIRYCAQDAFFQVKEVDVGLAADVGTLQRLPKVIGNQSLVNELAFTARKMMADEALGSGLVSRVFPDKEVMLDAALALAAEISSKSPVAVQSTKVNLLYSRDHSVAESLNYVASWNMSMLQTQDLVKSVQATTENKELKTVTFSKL
Procedure, shortened: (§2)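 Chemical proteomics: MDA-MB-231 lysate bound to matrix of immobilized broad kinase inhibitors at several densities (BC50), then competed with increasing free compound (CC50); proteins quantified by mass spectrometry, Kd via Cheng-Prusoff. Two competition formats run in parallel to check equilibrium.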

[4] = molecular target: Mitogen-activated protein kinase kinase kinase kinase 4 (Homo sapiens, UniProt O95819); test: Binding affinity to MAP4K4 in SILAC-labeled human MDA-MB-231 cells lysate by mass spectrometry based kinAffinity assay; format: subcellular; procedure, shortened: as §2
Chain of Mitogen-activated protein kinase kinase kinase kinase 4 (O95819 whole entry): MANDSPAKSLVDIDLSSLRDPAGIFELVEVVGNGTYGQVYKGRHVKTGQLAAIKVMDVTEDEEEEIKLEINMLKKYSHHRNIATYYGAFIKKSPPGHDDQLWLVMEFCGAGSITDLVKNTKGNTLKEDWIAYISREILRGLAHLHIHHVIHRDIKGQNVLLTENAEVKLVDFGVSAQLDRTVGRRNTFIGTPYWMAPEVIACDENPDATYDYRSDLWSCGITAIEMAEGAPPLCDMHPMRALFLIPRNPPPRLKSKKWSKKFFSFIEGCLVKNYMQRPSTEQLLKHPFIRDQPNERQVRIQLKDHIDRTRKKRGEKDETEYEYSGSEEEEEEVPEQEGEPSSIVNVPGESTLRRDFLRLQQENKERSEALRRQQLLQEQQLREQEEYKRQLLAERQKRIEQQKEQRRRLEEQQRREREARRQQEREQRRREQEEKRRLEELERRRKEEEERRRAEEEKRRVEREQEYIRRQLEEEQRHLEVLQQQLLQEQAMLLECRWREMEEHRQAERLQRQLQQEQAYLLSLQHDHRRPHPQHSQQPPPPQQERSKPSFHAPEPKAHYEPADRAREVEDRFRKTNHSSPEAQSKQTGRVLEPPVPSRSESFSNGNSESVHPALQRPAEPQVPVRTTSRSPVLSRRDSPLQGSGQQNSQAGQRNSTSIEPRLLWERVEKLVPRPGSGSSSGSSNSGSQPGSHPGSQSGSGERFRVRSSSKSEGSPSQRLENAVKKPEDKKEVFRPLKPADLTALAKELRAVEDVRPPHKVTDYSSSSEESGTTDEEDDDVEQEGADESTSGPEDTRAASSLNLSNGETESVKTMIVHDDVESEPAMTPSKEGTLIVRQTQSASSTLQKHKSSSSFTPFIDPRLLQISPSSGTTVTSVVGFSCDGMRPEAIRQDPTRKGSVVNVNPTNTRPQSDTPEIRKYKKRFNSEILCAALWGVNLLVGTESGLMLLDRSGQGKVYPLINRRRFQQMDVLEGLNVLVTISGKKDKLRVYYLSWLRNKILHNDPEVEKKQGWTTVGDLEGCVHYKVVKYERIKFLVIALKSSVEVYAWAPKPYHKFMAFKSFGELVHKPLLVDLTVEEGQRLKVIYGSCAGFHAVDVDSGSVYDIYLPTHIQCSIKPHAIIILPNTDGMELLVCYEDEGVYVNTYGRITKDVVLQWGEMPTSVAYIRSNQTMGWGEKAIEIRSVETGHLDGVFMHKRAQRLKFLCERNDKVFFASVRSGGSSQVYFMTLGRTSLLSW

[5] = test system: MDA-MB-231; test: Antimetastatic activity against human MDA-MB-231 cells xenografted in mouse assessed as reduction in lung metastasis at 30 mg/kg, ip bid measured 3 times per week starting at day 12 by hematoxylin and eosin staining based assay relative to control; format: functional; set-up: scale not given: the % may be the effect or the level left; procedure, shortened: as §1
[6] = Apparent volume of distribution in mouse at 3 mg/kg, iv by LC/MS/MS analysis; settings: in vivo, read-out: Vz
[7] = molecular target: Fibroblast growth factor receptor 3 (Homo sapiens) (UniProt P22607); test: Inhibition of FGFR3 (unknown origin) using fluorescently-labeled peptide as substrate at 10 uM by IMAP fluorescence polarization assay
Chain of Fibroblast growth factor receptor 3 (Homo sapiens) (P22607 23-806 limits assumed): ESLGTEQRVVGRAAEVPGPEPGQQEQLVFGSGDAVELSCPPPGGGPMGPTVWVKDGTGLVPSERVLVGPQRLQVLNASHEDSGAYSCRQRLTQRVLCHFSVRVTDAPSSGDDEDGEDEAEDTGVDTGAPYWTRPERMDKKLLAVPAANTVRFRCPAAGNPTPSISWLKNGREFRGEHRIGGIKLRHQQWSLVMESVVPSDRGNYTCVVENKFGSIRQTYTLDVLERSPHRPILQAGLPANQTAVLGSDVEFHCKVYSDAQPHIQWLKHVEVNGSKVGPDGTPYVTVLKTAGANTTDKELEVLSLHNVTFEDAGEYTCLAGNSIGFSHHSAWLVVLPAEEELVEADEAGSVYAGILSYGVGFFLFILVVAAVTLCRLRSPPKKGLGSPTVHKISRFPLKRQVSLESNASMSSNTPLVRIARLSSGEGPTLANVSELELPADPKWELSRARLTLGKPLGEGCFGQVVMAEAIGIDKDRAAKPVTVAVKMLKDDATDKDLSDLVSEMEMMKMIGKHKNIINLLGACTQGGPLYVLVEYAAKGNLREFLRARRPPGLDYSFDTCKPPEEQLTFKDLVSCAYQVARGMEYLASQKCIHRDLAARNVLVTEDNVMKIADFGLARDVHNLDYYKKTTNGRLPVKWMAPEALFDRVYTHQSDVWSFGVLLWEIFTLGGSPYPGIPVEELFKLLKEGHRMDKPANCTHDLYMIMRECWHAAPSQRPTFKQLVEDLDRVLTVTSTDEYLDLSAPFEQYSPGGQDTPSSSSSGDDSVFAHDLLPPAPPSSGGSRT

[8] = molecular target: Fibroblast growth factor receptor 3 (Homo sapiens) (UniProt P22607); test: Inhibition of FGFR3 (unknown origin) using fluorescence labeled peptide as substrate at 10 uM by IMAP assay
Procedure, shortened: (§3)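 IMAP fluorescence-polarization kinase assay at 10 µmol/L compound, run in triplicate by a contract lab. A fluorescently labeled substrate peptide is phosphorylated, then nanoparticles carrying trivalent metal bind the phosphopeptide and slow its rotation. Read-out is fluorescence polarization, expressed as percent inhibition.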

[9] = molecular target: Epithelial discoidin domain-containing receptor 1 (Homo sapiens) (UniProt Q08345); test: Binding affinity to DDR1 (unknown origin) at 10 uM
[10] = molecular target: Proto-oncogene tyrosine-protein kinase receptor Ret (Homo sapiens) (UniProt P07949); test: Inhibition of RET (unknown origin) using fluorescently-labeled peptide as substrate at 10 uM by IMAP fluorescence polarization assay
Chain of Proto-oncogene tyrosine-protein kinase receptor Ret (Homo sapiens) (P07949 whole entry): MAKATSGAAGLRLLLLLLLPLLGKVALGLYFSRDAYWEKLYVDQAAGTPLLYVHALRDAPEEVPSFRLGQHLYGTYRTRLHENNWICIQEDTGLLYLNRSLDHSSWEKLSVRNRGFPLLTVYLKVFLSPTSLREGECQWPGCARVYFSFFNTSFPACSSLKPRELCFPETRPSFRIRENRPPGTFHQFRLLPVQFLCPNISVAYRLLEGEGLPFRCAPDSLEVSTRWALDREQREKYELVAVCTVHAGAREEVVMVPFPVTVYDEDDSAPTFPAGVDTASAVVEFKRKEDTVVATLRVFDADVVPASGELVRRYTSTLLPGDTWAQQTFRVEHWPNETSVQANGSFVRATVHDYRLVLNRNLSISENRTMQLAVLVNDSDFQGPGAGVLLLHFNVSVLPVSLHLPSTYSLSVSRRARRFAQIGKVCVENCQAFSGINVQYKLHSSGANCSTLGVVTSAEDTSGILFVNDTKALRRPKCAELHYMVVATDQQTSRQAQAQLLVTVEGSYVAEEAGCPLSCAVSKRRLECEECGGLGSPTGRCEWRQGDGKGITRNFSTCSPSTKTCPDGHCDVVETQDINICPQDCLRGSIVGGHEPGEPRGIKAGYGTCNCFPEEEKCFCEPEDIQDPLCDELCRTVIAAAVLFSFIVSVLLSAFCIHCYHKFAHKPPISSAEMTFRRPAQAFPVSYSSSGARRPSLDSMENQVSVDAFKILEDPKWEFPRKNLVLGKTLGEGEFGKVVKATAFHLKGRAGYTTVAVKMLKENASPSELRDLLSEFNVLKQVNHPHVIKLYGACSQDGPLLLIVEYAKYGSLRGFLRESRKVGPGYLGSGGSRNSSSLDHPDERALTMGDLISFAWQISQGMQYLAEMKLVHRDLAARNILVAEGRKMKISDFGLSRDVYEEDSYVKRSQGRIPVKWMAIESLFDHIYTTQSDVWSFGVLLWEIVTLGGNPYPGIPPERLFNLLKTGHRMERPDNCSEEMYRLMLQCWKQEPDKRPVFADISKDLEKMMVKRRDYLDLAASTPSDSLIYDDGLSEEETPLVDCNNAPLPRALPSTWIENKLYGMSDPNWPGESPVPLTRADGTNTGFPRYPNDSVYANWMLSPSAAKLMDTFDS

[11] = molecular target: Proto-oncogene tyrosine-protein kinase receptor Ret (Homo sapiens) (UniProt P07949); test: Inhibition of RET (unknown origin) using fluorescence labeled peptide as substrate at 10 uM by IMAP assay
Procedure, shortened: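 Kinase selectivity profiling, run by a contract lab, with the test compound at 10 µmol/L in triplicate. In the IMAP format, the kinase phosphorylates a fluorescently labelled substrate peptide in solution. A binding solution of trivalent metal-based nanoparticles is then added to capture the phosphopeptide, and the drop in rotational speed is read as fluorescence polarization. Results are given as percent inhibition of each kinase.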

[12] = molecular target: Serine/threonine-protein kinase B-raf (Homo sapiens) (UniProt P15056); test: Inhibition of BRAF (unknown origin) at 10 uM by reporter probe displacement binding assay
[13] = molecular target: Tyrosine-protein kinase CSK (Homo sapiens, UniProt P41240); test: Inhibition of CSK (unknown origin) using fluorescence labeled peptide as substrate at 10 uM by IMAP assay; procedure, shortened: as §3
Chain of Tyrosine-protein kinase CSK (P41240 2-450 limits assumed): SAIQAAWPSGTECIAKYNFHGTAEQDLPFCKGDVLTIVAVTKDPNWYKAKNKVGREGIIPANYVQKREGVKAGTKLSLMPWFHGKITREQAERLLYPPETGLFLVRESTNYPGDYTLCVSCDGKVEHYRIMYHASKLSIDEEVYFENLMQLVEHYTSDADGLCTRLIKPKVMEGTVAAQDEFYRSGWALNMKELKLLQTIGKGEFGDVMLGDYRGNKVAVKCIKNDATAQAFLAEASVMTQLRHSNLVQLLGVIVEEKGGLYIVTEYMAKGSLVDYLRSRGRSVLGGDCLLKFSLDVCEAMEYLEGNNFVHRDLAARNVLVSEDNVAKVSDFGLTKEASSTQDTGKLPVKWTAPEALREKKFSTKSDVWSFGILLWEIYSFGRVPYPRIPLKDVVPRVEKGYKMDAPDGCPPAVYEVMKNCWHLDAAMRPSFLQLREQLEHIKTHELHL

[14] = molecular target: Insulin receptor (Homo sapiens) (UniProt P06213); test: Inhibition of INSR (unknown origin) using fluorescently-labeled peptide as substrate at 10 uM by IMAP fluorescence polarization assay
[15] = molecular target: Tyrosine-protein kinase SYK (Homo sapiens) (UniProt P43405); test: Binding affinity to SYK (unknown origin) at 10 uM
[16] = molecular target: Serine/threonine-protein kinase SIK3 (Homo sapiens, UniProt Q9Y2K2); test: Binding affinity to QSK in SILAC-labeled human MDA-MB-231 cells lysate by mass spectrometry based kinAffinity assay; format: subcellular
Procedure, shortened: (§4)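 MDA-MB-231 lysate applied to KinAffinity matrix of immobilized broadband kinase inhibitors at graded densities to obtain BC50 per target. Competition then run with increasing free compound to give CC50; Kd derived by Cheng-Prusoff. Two competition experiments in parallel to check equilibrium, one with lysate pre-incubated with compound before adding matrix. Quantitation by mass spectrometry.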

[17] = molecular target: TGF-beta receptor type-1 (Homo sapiens, UniProt P36897); test: Binding affinity to TGFBR1 in SILAC-labeled human MDA-MB-231 cells lysate by mass spectrometry based kinAffinity assay; format: subcellular; procedure, shortened: as §4
Chain of TGF-beta receptor type-1 (P36897 whole entry): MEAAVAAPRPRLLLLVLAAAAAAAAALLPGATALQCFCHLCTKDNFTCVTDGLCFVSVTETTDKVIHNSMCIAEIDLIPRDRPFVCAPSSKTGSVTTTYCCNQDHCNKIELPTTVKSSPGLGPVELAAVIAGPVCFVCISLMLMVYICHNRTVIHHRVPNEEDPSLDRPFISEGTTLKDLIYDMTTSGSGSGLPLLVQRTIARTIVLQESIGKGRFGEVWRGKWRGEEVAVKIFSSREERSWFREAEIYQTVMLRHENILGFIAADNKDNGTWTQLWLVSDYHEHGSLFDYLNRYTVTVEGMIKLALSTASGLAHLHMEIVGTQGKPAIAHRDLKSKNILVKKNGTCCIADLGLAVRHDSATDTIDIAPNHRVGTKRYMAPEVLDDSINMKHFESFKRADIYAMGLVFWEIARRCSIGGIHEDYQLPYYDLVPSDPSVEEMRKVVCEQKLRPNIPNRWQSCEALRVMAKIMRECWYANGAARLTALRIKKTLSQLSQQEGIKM

[18] = Antitumor activity against AXL expressing mouse MXT cells allografted in mouse assessed as survival time at 15 mg/kg, ip qd administered 21 consecutive days; format: functional
Procedure, shortened: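 MXT mammary tumour cells implanted subcutaneously and staged to about 125 mm3. Dosing then began: once daily ip for 21 consecutive days, at 5 or 15 mg/kg, alongside a vehicle group, with 7 animals per group. Survival in days was recorded for each animal and given as mean ± SD, and as T/C% against the vehicle group (vehicle = 100%).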

[19] = Toxicity in mouse allografted with AXL expressing mouse MXT cells assessed as weight loss at 15 mg/kg, ip qd administered 21 consecutive days; format: organism-based; settings: in vivo
[20] = Toxicity in mouse allografted with AXL expressing mouse MXT cells assessed as morbidity at 15 mg/kg, ip qd administered 21 consecutive days; format: organism-based; settings: in vivo
[21] = Antitumor activity against AXL expressing mouse MXT cells allografted in mouse assessed as reduction in tumor size at 15 mg/kg, ip qd administered 21 consecutive days relative to control; format: functional; set-up: scale not given: the % may be the effect or the level left
Procedure, shortened: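 MXT mammary tumor cells implanted subcutaneously, grown to about 125 mm3, then dosed ip once daily for 21 consecutive days at 5 or 15 mg/kg vs vehicle, 7 animals/group; tumor size compared with vehicle after 3 weeks, survival also recorded.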

Compound: COc1cc2c(Oc3ccc(NS(=O)(=O)c4cc(F)ccc4F)cc3F)ccnc2cc1OCCCN1CCN(C)CC1
- Activity [1]: 14.3%
- Activity [2]: Toxic
- Kd(free) [3]: 2.857 µM
- Kd(free) [4]: 3.75 µM
- Activity [5]: 65.7%
- Vd [6]: 10.2 L/kg

Compound: COc1cc2c(Oc3ccc(NS(=O)(=O)c4ccccc4C(F)(F)F)cc3F)ccnc2cc1OCCCN1CCN(C)CC1
- inhibition [7]: Active
- inhibition [8]: Active
- inhibition [9]: Active
- inhibition [10]: Active
- inhibition [11]: Active
- inhibition [12]: Active
- inhibition [13]: Active
- inhibition [14]: Active
- inhibition [15]: Active

Compound: COc1cc2c(Oc3ccc(NS(=O)(=O)c4c(F)cccc4F)cc3F)ccnc2cc1OCCCN1CCN(C)CC1
- Kd(free) [16]: 7.63 µM
- Kd(free) [17]: 0.205 µM

Compound: COc1cc2c(Oc3ccc(NS(=O)(=O)c4cc(F)ccc4F)cc3F)ccnc2cc1OCCCN1CCCC(C)C1 (stereo unspecified)
- T/C [18]: 127%
- Activity [19]: Non-Toxic
- Activity [20]: Non-Toxic
- Activity [21]: 40%

Source: ChEMBL document CHEMBL4371006, “Discovery of N-[4-(Quinolin-4-yloxy)phenyl]benzenesulfonamides as Novel AXL Kinase Inhibitors” (J Med Chem, 2018)
